SMILES strings stand for the structures. Calls of active or inactive are those of the source. The rule behind the calls is not given here.

Activity data for one molecule are collected here from ChEMBL document CHEMBL1122622, “Carbocyclic analogues of xylofuranosylpurine nucleosides. Synthesis and antitumor activity” (J Med Chem, 1984).

The subject of this assay is Mus musculus. In words: Compound was tested for antileukemic activity in P388 leukemia mice when administered a dose of 100 mg/kg/day; IA means inactive. It counts as functional, organism-based. An outline of the steps: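 BDF1 male mice, eight per group, implanted ip with 10⁶ P388 leukemia cells. Drug given ip in 0.5 mL saline. Schedules varied between groups; the 100 mg/kg/day regimen was dosed qd 1-9.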

As for `Nc1ncnc2c1ncn2[C@@H]1C[C@H](CO)[C@@H](O)[C@H]1O`, the outcome was inactive.
